# In ChEMBL document CHEMBL3351942, “Rexinoids isolated from Sophora tonkinensis with a gene expression profile distinct from the synthetic rexinoid bexarotene” (J Nat Prod, 2014):
# Active and inactive are the calls of the source. No cut-off for these calls is given here.
# Columns and labels:
# [1] = target: T1, Peroxisome proliferator-activated receptor delta (Mus musculus) (UniProt P35396); assay: Activation of PPARdelta in mouse C2C12 cells assessed as induction of CPT1A mRNA expression at 10 uM after 24 hrs by quantitative RT-PCR analysis; format: cell-based
# T1 sequence (whole entry): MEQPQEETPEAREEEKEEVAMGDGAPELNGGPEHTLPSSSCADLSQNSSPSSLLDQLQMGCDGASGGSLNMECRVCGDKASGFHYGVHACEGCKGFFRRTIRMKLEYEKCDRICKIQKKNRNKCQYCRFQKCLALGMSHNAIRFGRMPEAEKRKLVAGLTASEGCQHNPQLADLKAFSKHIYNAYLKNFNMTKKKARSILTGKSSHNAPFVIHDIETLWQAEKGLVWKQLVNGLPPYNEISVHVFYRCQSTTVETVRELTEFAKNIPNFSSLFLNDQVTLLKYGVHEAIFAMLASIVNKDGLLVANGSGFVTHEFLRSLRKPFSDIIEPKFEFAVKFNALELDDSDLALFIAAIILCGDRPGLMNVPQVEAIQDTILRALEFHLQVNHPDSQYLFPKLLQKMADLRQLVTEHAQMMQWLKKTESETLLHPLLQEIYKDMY
# Procedure, shortened: (§1)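 Differentiated C2C12 myotubes (2% horse serum, 5 days) exposed 24 h with or without PPARδ agonist GW501516 (1 μM). mRNA quantified by SYBR green real-time RT-PCR, normalized to β-actin by delta-delta Ct, and expressed as fold induction vs vehicle; means ± SD of four determinants from one of two independent experiments; one-way ANOVA with Bonferroni.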
# [2] = Activation of LXR in mouse C2C12 cells assessed as induction of SREBP1 mRNA expression at 10 uM after 24 hrs by quantitative RT-PCR analysis; format: cell-based
# [3] = target: T1, Peroxisome proliferator-activated receptor delta (Mus musculus); assay: Activation of PPARdelta in mouse C2C12 cells assessed as induction of ANGPTL4 mRNA expression at 10 uM after 24 hrs by quantitative RT-PCR analysis; format: cell-based; procedure, shortened: as §1
# [4] = target: T1, Peroxisome proliferator-activated receptor delta (Mus musculus); assay: Activation of PPARdelta in mouse C2C12 cells assessed as induction of FABP3 mRNA expression at 10 uM after 24 hrs in presence of GW501516 by quantitative RT-PCR analysis; format: cell-based; procedure, shortened: as §1
# [5] = Activation of LXR in mouse C2C12 cells assessed as induction of ApoE mRNA expression at 10 uM after 24 hrs in presence of T0901317 by quantitative RT-PCR analysis; format: cell-based
# Procedure, shortened: (§2)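 C2C12 myoblasts grown in DMEM/10% FBS, differentiated at confluence in 2% horse serum, medium changed every other day for 5 days; myotubes treated 24 h with or without T0901317 (1 μM). Total RNA, DNase-treated, oligo(dT) RT from 0.5 μg, SYBR green qPCR; normalized to β-actin (delta-delta Ct), fold over vehicle; mean ± SD of four determinants, one of two experiments.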
# RAW264.7 = assay: Activation of RXR/LXR heterodimer in mouse RAW264.7 cells assessed as increase in ABCA1 protein level at 10 uM after 24 hrs in presence of T0901317 by Western blotting analysis; format: cell-based
# Homo sapiens [6] = species: Homo sapiens; assay: Activation of PPARgamma/RXR heterodimer in human hepatoma cells assessed as potentiation of rosiglitazone-induced increase in ANGPTL4 mRNA level at 10 uM by quantitative RT-PCR analysis; format: cell-based
# Procedure, shortened: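 HLE human hepatoma cells (DMEM, 10% FBS, 37 °C, 5% CO2) treated with or without rosiglitazone; ANGPTL4 mRNA by SYBR green qRT-PCR, β-actin-normalized delta-delta Ct, fold vs vehicle; means ± SD of three determinants, representative of three experiments.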
# [7] = Activation of LXR in mouse C2C12 cells assessed as induction of ApoD mRNA expression at 10 uM after 24 hrs by quantitative RT-PCR analysis; format: cell-based; procedure, shortened: as §2
# [8] = target: T2, Retinoic acid receptor RXR-beta (Homo sapiens) (UniProt P28702); assay: Binding affinity to RXRbeta (unknown origin) by receptor-SRC1 cofactor complex formation assay
# T2 sequence (whole entry): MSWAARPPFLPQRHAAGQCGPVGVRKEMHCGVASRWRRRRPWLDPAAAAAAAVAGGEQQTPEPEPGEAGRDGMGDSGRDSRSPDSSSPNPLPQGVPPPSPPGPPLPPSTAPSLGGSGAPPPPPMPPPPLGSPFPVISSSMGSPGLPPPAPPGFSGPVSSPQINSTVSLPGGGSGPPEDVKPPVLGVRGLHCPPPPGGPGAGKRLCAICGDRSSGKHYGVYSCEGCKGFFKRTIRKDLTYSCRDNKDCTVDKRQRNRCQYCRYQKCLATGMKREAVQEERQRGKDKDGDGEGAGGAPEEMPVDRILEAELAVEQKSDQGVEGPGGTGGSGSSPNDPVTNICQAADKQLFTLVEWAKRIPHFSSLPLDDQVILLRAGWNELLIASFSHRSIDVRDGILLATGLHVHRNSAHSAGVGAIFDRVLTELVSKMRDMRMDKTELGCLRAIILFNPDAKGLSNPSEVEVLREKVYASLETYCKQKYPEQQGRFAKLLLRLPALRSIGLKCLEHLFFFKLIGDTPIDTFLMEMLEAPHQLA
# Procedure, shortened: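 Ligand-dependent binding of RXR isotype to coactivator SRC-1 in an NR cofactor kit, detected with HRP-conjugated anti-RXR antibody at OD450. The full agonist CD3254 defined 100% and vehicle 0%. Efficacy was taken as maximum B/Bmax% and potency as EC50.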
# Homo sapiens [9] = species: Homo sapiens; assay: Activation of RXR/VDR heterodimer in human hepatoma cells assessed as increase in CYP24A1 mRNA level at 10 uM by quantitative RT-PCR analysis; format: cell-based
# Procedure, shortened: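 HLE hepatoma cells treated 24 h with or without VD3 (0.1 μM); CYP24A1 mRNA by SYBR green qRT-PCR normalized to β-actin (delta-delta Ct), fold over vehicle; means ± SD of three determinants, representative of three experiments.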
# [10] = target: T3, Oxysterols receptor LXR-alpha (Homo sapiens) (UniProt Q13133); assay: Activation of human LXR-alpha expressed in HEK293 cells coexpressing with pGL4.1-DR4-Luc after 24 hrs by luciferase reporter gene assay; format: cell-based
# T3 sequence (whole entry): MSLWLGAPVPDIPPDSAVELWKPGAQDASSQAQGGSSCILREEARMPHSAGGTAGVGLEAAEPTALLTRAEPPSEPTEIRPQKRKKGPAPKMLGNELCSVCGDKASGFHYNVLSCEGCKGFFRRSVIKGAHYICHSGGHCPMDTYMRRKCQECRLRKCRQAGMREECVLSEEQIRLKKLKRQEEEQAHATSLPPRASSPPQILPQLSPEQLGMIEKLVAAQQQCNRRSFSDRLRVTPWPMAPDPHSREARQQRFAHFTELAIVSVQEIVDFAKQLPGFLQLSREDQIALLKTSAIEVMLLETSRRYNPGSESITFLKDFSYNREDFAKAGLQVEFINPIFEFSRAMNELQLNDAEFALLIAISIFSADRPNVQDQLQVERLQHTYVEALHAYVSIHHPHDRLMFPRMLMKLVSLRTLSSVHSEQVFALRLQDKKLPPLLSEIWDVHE
smiles,measurement,setting,value
CC(C)=CCc1cc([C@@H]2CC(=O)c3ccc(O)c(CC=C(C)C)c3O2)cc2c1OC(C(C)(C)O)C2 (stereo partly specified),Activity,[1],Active
same,Activity,[2],Active
same,Activity,[3],Active
same,Activity,[4],Active
same,Activity,[5],Active
same,Activity,RAW264.7,Active
same,Activity,Homo sapiens [6],Active
same,Activity,[7],Active
same,Activity,[8],inactive
same,Activity,Homo sapiens [9],Active
same,Activity,[10],inactive
